Results on ten compounds are retold here after ChEMBL document CHEMBL1764950, “Diphenylamine-based retinoid antagonists: regulation of RAR and RXR function depending on the N-substituent” (Bioorg Med Chem, 2011).

pEC50: −log10 of the molar value. Calls of active or inactive are those of the source. No cut-off for these calls is given here.

In assay [1] the test system is HL-60. In words: Induction of human HL60 cell differentiation by NBT reduction assay. Format: functional, cell-based. The method, boiled down:
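HL-60 cells in RPMI1640 with 5% FBS were seeded at about 8 × 10⁴ cells/mL and given compound from a 2 mM ethanol stock (final ethanol below 0.5%) for 4 days. Differentiation was scored by NBT reduction: 20 min at 37 °C with 0.2% NBT and 200 ng/mL TPA, counting formazan-positive cells among at least 200. EC₅₀ is the concentration differentiating 50% of cells with compound alone.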

The subject of assay [2] is HL-60. The assay can be described thus: Inhibition of Am80-induced cell differentiation in human HL60 cells at 1 x 10^-6 M after 4 days by NBT reduction assay. The format is functional. Particulars: HL-60, 96 h. In outline:
(§1)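 Cells were co-treated with 3.3 × 10⁻¹⁰ M Am80 plus test compound (ethanol, final below 0.5%), seeded at about 8 × 10⁴ cells/mL in RPMI1640 with 5% FBS, and held 4 days. The percentage of differentiated cells was determined by NBT/TPA reduction (20 min, 37 °C), counting at least 200 cells.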

The subject of assay [3] is HL-60. In words: Inhibition of Am80-induced cell differentiation in human HL60 cells by NBT reduction assay. Format: functional, cell-based. In outline:
as §1

Assay [4] deals with HL-60. In words: Synergistic induction of human HL60 cell differentiation in presence of RAR agonist Am80 at 1 X 10^-10 M. The format is functional. In outline:
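Synergy was tested in HL-60 cells given test compound together with 1 × 10⁻¹⁰ M Am80 for 4 days, with each agent also assayed alone. Differentiation was scored by NBT reduction (0.2% NBT, 200 ng/mL TPA, 20 min, 37 °C; ≥200 cells). SEC₅₀ is the concentration giving 50% differentiated cells in the presence of Am80.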

The target of assay [5] is Retinoic acid receptor beta (Homo sapiens) (UniProt P10826). The assay can be described thus: Antagonist activity at human RARbeta expressed in COS-1 cells assessed as inhibition of Am80-induced transactivation by luciferase reporter gene assay. On the technique in general: In a reporter assay the amount or activity of a reporter protein is the signal.
Sequence of Retinoic acid receptor beta (Homo sapiens) (P10826 whole entry, looked up): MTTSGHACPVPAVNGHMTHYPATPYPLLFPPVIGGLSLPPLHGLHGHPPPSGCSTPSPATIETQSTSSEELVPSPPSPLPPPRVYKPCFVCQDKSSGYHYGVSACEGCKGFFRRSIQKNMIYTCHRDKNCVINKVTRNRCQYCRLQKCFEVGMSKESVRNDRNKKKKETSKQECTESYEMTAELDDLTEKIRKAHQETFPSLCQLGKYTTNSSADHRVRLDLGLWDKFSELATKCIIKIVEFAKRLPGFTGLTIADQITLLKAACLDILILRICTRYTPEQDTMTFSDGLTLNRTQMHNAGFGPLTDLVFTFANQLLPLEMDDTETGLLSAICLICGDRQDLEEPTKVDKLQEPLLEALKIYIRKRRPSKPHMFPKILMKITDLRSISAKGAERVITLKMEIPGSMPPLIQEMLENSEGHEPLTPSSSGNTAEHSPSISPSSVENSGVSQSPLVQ
In assay [6] the target is Retinoic acid receptor alpha (Homo sapiens) (UniProt P10276). In words: Antagonist activity at human RARalpha expressed in COS-1 cells assessed as inhibition of Am80-induced transactivation by luciferase reporter gene assay.
Sequence of Retinoic acid receptor alpha (Homo sapiens) (P10276 whole entry, looked up): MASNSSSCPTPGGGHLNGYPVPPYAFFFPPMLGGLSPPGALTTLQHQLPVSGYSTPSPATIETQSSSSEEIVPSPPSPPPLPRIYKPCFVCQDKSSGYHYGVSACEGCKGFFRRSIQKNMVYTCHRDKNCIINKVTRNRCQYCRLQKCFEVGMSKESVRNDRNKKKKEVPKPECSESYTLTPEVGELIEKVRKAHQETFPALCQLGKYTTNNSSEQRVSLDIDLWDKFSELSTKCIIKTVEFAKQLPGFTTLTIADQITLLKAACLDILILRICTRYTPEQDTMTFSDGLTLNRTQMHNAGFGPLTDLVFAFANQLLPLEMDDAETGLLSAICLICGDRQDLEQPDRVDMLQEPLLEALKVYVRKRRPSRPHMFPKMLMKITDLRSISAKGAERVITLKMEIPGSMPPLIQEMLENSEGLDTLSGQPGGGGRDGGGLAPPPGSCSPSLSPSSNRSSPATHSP
The subject of assay [7] is Retinoid X receptor beta (Mus musculus). In words: Antagonist activity at mouse RXRbeta expressed in COS-1 cells assessed as inhibition of PA024-induced transactivation by luciferase reporter gene assay.
For assay [8], the system named is Retinoid X receptor gamma (Mus musculus). The assay can be described thus: Antagonist activity at mouse RXRgamma expressed in COS-1 cells assessed as inhibition of PA024-induced transactivation by luciferase reporter gene assay.
The target in assay [9] is Retinoic acid receptor gamma (Homo sapiens) (UniProt P13631). The assay can be described thus: Antagonist activity at human RARgamma expressed in COS-1 cells assessed as inhibition of ATRA-induced transactivation by luciferase reporter gene assay.
Sequence of Retinoic acid receptor gamma (Homo sapiens) (P13631 whole entry, looked up): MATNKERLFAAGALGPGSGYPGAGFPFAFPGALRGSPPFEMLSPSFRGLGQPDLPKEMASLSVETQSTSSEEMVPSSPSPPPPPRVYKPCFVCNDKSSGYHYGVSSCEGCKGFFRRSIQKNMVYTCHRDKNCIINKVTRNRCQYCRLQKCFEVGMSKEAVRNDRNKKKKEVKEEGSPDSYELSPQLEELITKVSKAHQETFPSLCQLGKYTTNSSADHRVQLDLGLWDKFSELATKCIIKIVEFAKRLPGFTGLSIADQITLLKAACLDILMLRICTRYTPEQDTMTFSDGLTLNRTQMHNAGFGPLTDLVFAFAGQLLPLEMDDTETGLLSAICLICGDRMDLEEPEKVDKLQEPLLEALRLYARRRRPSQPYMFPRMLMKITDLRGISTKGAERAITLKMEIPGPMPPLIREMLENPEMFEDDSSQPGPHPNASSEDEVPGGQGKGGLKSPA
The target in assay [10] is Retinoic acid receptor RXR-alpha (Mus musculus) (UniProt P28700). In words: Antagonist activity at mouse RXRalpha expressed in COS-1 cells assessed as inhibition of PA024-induced transactivation by luciferase reporter gene assay.
Sequence of Retinoic acid receptor RXR-alpha (Mus musculus) (P28700 whole entry, looked up): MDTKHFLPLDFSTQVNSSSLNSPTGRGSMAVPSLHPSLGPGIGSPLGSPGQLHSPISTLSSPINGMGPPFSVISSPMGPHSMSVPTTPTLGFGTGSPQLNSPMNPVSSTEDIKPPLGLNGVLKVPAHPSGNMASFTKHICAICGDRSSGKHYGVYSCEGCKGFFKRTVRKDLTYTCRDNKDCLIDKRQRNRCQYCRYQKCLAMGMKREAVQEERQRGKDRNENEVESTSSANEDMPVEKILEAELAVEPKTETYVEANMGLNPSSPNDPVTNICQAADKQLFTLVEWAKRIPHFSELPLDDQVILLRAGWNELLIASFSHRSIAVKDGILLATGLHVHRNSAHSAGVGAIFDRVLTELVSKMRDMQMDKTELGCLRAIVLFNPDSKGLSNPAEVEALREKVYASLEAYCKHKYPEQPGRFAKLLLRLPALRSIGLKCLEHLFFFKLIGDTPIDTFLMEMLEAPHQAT
Assay [11] has as its system HL-60. The assay can be described thus: Inhibition of Am80-induced cell differentiation in human HL60 cells at 1 x 10^-7 M after 4 days by NBT reduction assay. Particulars: HL-60, 96 h. Format: functional. In outline: as §1

For `CC1(C)CCC(C)(C)c2cc(N(Cc3ccc(C(F)(F)F)cc3)c3ccc(C(=O)O)cc3)ccc21`, the outcome in the assay on HL-60 [1] was inactive. The Differentiated cells % at 1 µM in the assay with HL-60 [2] was below 10%. Also, the inhibition entry in the assay with HL-60 [3] was “Dose-dependent effect”.

As to `Cc1ccc(CN(c2ccc(C(=O)O)cc2)c2ccc3c(c2)C(C)(C)CCC3(C)C)cc1`, in the assay on HL-60 [1], the outcome was inactive. The Differentiated cells % at 1 µM in the assay with HL-60 [2] was below 10%. In addition, in the assay with HL-60 [3], the inhibition entry is “Dose-dependent effect”.

Turning to `CCCCCCCCN(c1ccc(C(=O)O)cc1)c1ccc2c(c1)C(C)(C)CCC2(C)C`, in the assay on HL-60 [1], the outcome was inactive. The compound further gave a Differentiated cells % at 1 µM in the assay on HL-60 [2] below 10%. Besides, the inhibition entry in the assay with HL-60 [3] was “Dose-dependent effect”.

As to `CC1(C)CCC(C)(C)c2cc(Nc3ccc(C(=O)O)cc3)ccc21`, the pEC50 with HL-60 [1] (Homo sapiens, HL-60, read-out: EC50) was 6.17. In the assay with HL-60 [4], the SEC50 is listed as 2 ×10⁻⁸ M.

Turning to `CC1(C)CCC(C)(C)c2cc(N(CC3CC3)c3ccc(C(=O)O)cc3)ccc21`, in the assay with HL-60 [1] (hl-60), the EC50 result is recorded as “Not Active”. Moreover, the SEC50 with HL-60 [4] stood at 8.1 ×10⁻¹⁰ M.

Regarding `CCOc1c(F)c(F)c(CN(c2ccc(C(=O)O)cc2)c2ccc3c(c2)C(C)(C)CCC3(C)C)c(F)c1F`, the inhibition result (in assay [5]; in assay [6]; in assay [9]; in the assay with HL-60 [3]) was “Dose-dependent effect” in each case. Besides, the result with HL-60 [1] was inactive. The inhibition entry in [7], in assay [8] and in [10] was “inactive” in each case. The Differentiated cells % at 0.1 µM in the assay on HL-60 [11] was below 10%. In the assay with HL-60 [2], this compound yielded a Differentiated cells % at 1 µM below 10%.

As to `CC1(C)CCC(C)(C)c2cc(N(Cc3ccccc3-c3ccccc3)c3ccc(C(=O)O)cc3)ccc21`, the result in the assay with HL-60 [1] was inactive. The Differentiated cells % at 0.1 µM with HL-60 [11] amounted to 10%. The compound further had a Differentiated cells % at 1 µM with HL-60 [2] below 10%. The inhibition result with HL-60 [3] was “Dose-dependent effect”.

Consider `CCCCCCCN(c1ccc(C(=O)O)cc1)c1ccc2c(c1)C(C)(C)CCC2(C)C`, for which the inhibition entry (in [5]; in [6]; in assay [9]; in the assay with HL-60 [3]) was “Dose-dependent effect” throughout. Also, the result with HL-60 [1] was inactive. In addition, the inhibition result in [7], in assay [8] and in assay [10] was “inactive” throughout. This compound yielded a Differentiated cells % at 1 µM with HL-60 [2] below 10%.

For `CC1(C)CCC(C)(C)c2cc(N(Cc3ccc4ccccc4c3)c3ccc(C(=O)O)cc3)ccc21`, the outcome with HL-60 [1] was inactive. Also, the Differentiated cells % at 0.1 µM in the assay on HL-60 [11] worked out at 30%. In the assay with HL-60 [2], this compound showed a Differentiated cells % at 1 µM below 10%. The inhibition entry with HL-60 [3] is “Dose-dependent effect”.

On to `CC1(C)CCC(C)(C)c2cc(N(Cc3ccccc3)c3ccc(C(=O)O)cc3)ccc21`, for which the result with HL-60 [1] was inactive.

One may read the pEC50 as the negative decadic logarithm of the EC50, by convention in mol/L.
